The inhibition is the percentage by which the read-out fell short of the control.

Each structure is given as a SMILES string. The source made the active and inactive calls. The calls are words filed in the database; no cut-off is given here.

For experiment [1], the species on record is Homo sapiens. Put plainly: Covalent poison activity at recombinant human topoisomerase-2alpha N- and C-terminal domain deletion mutant assessed as increase in pBR322 DNA cleavage at 50 uM using supercoiled pBR322 DNA as substrate incubated for 6 mins and measured after 30 mins by ethidium bromide staining based agarose gel electrophoresis method relative to control. A digest of the protocol:
(§1)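 Enzyme is a human topoisomerase IIα catalytic core (residues 431–1193) lacking the N- and C-terminal domains. Negatively supercoiled plasmid is the substrate. Double-stranded breaks are read as linear plasmid on ethidium bromide-stained agarose gels and compared with a linear standard. Values are means ± SD of three independent experiments.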

For experiment [2], the species on record is Homo sapiens. The experiment in a line: Covalent poison activity at recombinant human topoisomerase-2alpha N- and C-terminal domain deletion mutant assessed as increase in pBR322 DNA cleavage at 100 uM using supercoiled pBR322 DNA as substrate incubated for 6 mins and measured after 30 mins by ethidium bromide staining based agarose gel electrophoresis method relative to control. A digest of the protocol: as §1

In experiment [3] the target is DNA topoisomerase 2-alpha (Homo sapiens) (UniProt P11388). Put plainly: Inhibition of recombinant human topoisomerase-2alpha expressed in Saccharomyces cerevisiae assessed as increase in double-stranded DNA cleavage at 0 to 1000 uM using supercoiled pBR322 DNA as substrate incubated for 6 mins measured after 30 mins by ethidium bromide staining based agarose gel electrophoresis method relative to control. A digest of the protocol: (§2)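 Human topoisomerase IIα or IIβ with negatively supercoiled plasmid. Cleavage trapped with SDS. Supercoiled, nicked and linear forms resolved on ethidium bromide-stained agarose gels. Cleavage normalized to linear standards set to 100%. Three independent experiments.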

The target in experiment [4] is DNA topoisomerase 2-beta (Homo sapiens) (UniProt Q02880). Put plainly: Inhibition of recombinant human topoisomerase-2beta expressed in Saccharomyces cerevisiae assessed as increase in double-stranded DNA cleavage at 0 to 1000 uM using supercoiled pBR322 DNA as substrate incubated for 6 mins measured after 30 mins by ethidium bromide staining based agarose gel electrophoresis method relative to control. A digest of the protocol: as §2

A further experiment concerns DNA. Put plainly: Induction of DNA cleavage in supercoiled pBR322 DNA at 500 uM incubated for 6 mins measured after 30 mins by ethidium bromide staining based agarose gel electrophoresis method relative to control. It counts as nucleic-acid assay. The settings on record: Escherichia coli. A digest of the protocol:
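Control with enzyme omitted: 500 μM compound incubated with plasmid DNA alone under DNA cleavage assay conditions. Products resolved on ethidium bromide-stained agarose gel. Two independent experiments.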

For experiment [5], the target named is DNA topoisomerase 2-alpha (Homo sapiens) (UniProt P11388). Put plainly: Inhibition of recombinant human topoisomerase-2alpha expressed in Saccharomyces cerevisiae assessed as increase in double-stranded DNA cleavage at 500 uM using supercoiled pBR322 DNA as substrate incubated for 6 mins measured after 30 mins in presence of EDTA by ethidium bromide staining based agarose gel electrophoresis method relative to control. A digest of the protocol: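 Human topoisomerase IIα, plasmid DNA and 500 μM compound. After reaction, mixtures treated with 25 mM EDTA before SDS to remove active-site Mg2+, versus reactions stopped with SDS before EDTA. Cleavage read on ethidium bromide-stained agarose gel. Two independent experiments.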

The target is the same in experiment [6]. The experiment in a line: Poison activity at recombinant human topoisomerase-2alpha expressed in Saccharomyces cerevisiae assessed as stabilization of DNA-enzyme cleavage complex at 500 uM using supercoiled pBR322 DNA as substrate incubated for 10 mins and measured after 0 to 240 mins by ethidium bromide staining based agarose gel electrophoresis method.

The target is the same in experiment [7]. The experiment in a line: Poison activity at recombinant human topoisomerase-2alpha expressed in Saccharomyces cerevisiae assessed as rate of DNA ligation time at 0 to 500 uM incubated for 6 mins by agarose gel electrophoresis method (reference value: 12.5 sec).
The target is the same in experiment [8]. The experiment in a line: Covalent poison activity at recombinant human topoisomerase-2alpha expressed in Saccharomyces cerevisiae assessed as decrease in pBR322 DNA cleavage up to 1000 uM using supercoiled pBR322 DNA as substrate incubated for 6 mins and measured after 30 mins in presence of dithiothreitol by ethidium bromide staining based agarose gel electrophoresis method relative to control.

For experiment [9] the target is unchanged. The experiment in a line: Covalent poison activity at recombinant human topoisomerase-2alpha expressed in Saccharomyces cerevisiae assessed as decrease in pBR322 DNA cleavage up to 1000 uM using supercoiled pBR322 DNA as substrate incubated for 6 mins and measured after 30 mins in presence of glutathione by ethidium bromide staining based agarose gel electrophoresis method relative to control.

For experiment [10] the target is unchanged. The experiment in a line: Covalent poison activity at recombinant human topoisomerase-2alpha expressed in Saccharomyces cerevisiae assessed as decrease in pBR322 DNA cleavage up to 1000 uM using supercoiled pBR322 DNA as substrate incubated for 6 mins and measured after 30 mins in presence of ascorbic acid by ethidium bromide staining based agarose gel electrophoresis method relative to control.

Experiment [11] has the same target. The experiment in a line: Poison activity at recombinant human topoisomerase-2alpha expressed in Saccharomyces cerevisiae assessed as increase in double-stranded DNA cleavage at 500 uM using supercoiled pBR322 DNA as substrate preincubated for 120 sec followed by substrate addition incubated for 6 mins and measured after 30 mins by ethidium bromide staining based agarose gel electrophoresis method relative to control. A digest of the protocol:
(§3)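 500 μM compound preincubated with topoisomerase IIα for varying times before DNA addition. Double-stranded breaks measured and expressed relative to the zero-time level set to 1.0. Three independent experiments.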

The species entered for experiment [12] is Homo sapiens. Put plainly: Covalent poison activity at recombinant human topoisomerase-2alpha N- and C-terminal domain deletion mutant assessed as increase in pBR322 DNA cleavage at 0 to 1000 uM using supercoiled pBR322 DNA as substrate incubated for 6 mins and measured after 30 mins by ethidium bromide staining based agarose gel electrophoresis method relative to control. A digest of the protocol:
(§4)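 Plasmid cleavage with topoisomerase IIα truncations: C-terminal deletion construct keeping the N-terminal portion or catalytic core, residues 431–1193, lacking both N- and C-terminal domains. Compound at 0–1000 μM. Cleavage complexes trapped with SDS. Negatively supercoiled, nicked and linear forms resolved on ethidium bromide-stained agarose gels. Cleavage normalized to linear standards set to 100%.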

The species entered for experiment [13] is Homo sapiens. The experiment in a line: Covalent poison activity at recombinant human N-terminal topoisomerase-2alpha C-terminal domain deletion mutant expressed in Saccharomyces cerevisiae assessed as increase in pBR322 DNA cleavage at 0 to 1000 uM using supercoiled pBR322 DNA as substrate incubated for 6 mins and measured after 30 mins by ethidium bromide staining based agarose gel electrophoresis method relative to control. A digest of the protocol:
as §4

In experiment [14] the target is DNA topoisomerase 2-alpha (Homo sapiens) (UniProt P11388). Put plainly: Poison activity at recombinant human topoisomerase-2alpha expressed in Saccharomyces cerevisiae assessed as enzyme inactivation time by measuring increase in double-stranded DNA cleavage at 500 uM using supercoiled pBR322 DNA as substrate preincubated for 120 sec followed by substrate addition incubated for 6 mins and measured after 30 mins by ethidium bromide staining based agarose gel electrophoresis method relative to control. A digest of the protocol: as §3

DNA topoisomerase 2-alpha (Homo sapiens), sequence (P11388 whole entry): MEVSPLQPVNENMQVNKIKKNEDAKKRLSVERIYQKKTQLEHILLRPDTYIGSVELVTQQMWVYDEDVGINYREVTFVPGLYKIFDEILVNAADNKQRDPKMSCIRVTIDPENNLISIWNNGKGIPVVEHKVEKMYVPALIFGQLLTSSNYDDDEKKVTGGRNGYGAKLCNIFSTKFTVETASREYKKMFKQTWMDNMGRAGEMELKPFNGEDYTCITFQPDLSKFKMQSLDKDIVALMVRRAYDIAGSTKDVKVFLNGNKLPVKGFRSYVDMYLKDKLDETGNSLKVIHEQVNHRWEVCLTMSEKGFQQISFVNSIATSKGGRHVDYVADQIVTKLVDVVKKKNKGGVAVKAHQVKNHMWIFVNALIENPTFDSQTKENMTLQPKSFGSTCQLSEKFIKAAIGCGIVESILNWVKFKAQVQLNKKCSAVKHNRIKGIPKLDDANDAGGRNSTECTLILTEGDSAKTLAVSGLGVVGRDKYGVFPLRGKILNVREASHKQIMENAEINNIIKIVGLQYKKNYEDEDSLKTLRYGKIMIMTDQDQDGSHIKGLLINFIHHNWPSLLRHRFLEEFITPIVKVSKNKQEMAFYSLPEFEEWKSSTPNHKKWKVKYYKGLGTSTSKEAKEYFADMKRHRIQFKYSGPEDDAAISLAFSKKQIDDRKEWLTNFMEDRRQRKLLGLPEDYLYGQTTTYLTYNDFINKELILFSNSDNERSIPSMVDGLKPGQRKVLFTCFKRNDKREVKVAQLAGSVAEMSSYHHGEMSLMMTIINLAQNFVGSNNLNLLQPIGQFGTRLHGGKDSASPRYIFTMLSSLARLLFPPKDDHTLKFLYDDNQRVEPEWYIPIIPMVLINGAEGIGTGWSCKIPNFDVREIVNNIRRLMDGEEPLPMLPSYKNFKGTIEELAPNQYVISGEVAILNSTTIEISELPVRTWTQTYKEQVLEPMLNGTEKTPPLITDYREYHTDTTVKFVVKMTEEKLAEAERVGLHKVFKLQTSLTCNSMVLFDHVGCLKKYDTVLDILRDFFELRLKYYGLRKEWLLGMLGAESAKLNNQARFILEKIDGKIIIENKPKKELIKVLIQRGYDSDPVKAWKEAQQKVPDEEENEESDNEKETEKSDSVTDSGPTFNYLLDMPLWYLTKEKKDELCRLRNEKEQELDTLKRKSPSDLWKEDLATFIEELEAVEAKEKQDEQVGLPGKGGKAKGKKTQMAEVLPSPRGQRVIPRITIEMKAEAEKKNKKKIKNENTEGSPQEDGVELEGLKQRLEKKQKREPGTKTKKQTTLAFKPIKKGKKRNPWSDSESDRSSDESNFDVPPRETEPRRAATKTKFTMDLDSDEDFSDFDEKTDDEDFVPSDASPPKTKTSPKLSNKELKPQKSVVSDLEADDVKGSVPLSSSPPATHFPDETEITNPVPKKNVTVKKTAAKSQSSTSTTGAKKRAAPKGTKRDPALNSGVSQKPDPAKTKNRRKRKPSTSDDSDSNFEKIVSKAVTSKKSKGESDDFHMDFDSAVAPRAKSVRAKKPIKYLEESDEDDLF
DNA topoisomerase 2-beta (Homo sapiens), sequence (Q02880 whole entry): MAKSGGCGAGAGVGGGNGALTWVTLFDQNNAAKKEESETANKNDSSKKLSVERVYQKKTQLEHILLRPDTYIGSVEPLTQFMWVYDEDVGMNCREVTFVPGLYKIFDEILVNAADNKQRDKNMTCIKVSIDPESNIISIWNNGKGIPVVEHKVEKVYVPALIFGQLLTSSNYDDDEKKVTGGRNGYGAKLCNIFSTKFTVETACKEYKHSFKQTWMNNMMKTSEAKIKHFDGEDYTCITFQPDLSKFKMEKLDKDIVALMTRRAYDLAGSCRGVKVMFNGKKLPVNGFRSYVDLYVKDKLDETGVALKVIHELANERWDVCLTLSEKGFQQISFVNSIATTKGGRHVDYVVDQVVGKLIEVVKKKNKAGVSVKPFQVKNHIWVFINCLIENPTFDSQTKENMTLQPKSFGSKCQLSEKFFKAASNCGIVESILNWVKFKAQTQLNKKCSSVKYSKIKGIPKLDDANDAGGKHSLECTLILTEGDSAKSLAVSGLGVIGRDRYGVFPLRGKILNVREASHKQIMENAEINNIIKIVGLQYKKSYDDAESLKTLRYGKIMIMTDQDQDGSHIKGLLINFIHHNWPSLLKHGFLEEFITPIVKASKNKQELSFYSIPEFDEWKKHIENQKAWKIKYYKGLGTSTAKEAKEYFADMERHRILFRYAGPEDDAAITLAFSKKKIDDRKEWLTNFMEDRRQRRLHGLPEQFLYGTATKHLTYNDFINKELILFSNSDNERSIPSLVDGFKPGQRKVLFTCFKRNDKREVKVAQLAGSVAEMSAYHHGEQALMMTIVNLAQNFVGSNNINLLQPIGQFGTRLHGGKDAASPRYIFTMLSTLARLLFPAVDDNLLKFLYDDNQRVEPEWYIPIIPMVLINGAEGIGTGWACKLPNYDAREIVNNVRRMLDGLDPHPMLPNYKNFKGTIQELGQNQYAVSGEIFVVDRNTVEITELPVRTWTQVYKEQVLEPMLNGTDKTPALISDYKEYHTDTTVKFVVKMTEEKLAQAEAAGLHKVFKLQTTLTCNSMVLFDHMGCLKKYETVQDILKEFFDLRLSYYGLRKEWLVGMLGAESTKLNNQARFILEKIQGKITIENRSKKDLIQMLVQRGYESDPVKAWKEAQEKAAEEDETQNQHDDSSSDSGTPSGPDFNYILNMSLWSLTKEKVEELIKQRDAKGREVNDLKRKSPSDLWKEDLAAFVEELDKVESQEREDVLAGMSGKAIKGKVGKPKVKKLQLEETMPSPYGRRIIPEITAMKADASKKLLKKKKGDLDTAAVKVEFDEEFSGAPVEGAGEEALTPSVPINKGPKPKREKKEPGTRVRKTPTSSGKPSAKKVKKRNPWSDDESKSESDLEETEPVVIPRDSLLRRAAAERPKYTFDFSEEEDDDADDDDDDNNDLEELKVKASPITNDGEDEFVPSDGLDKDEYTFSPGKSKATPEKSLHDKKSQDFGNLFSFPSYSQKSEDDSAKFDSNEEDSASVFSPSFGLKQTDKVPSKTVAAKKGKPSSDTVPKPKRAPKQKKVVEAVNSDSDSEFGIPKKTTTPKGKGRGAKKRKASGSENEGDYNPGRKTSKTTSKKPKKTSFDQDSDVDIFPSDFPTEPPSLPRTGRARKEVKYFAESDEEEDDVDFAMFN

As to `COc1cc([C@@H]2c3cc4c(cc3[C@@H](O[C@@H]3O[C@@H]5CO[C@@H](C)O[C@H]5[C@H](O)[C@H]3O)[C@H]3COC(=O)[C@H]23)OCO4)cc(OC)c1O`, the outcome in the experiment listed under Homo sapiens [1] and in the experiment filed under Homo sapiens [2] was Active.
Regarding `C[C@@H]1CC[C@@H](c2ccoc2)N2[C@H]1CC[C@@]1(CS[C@@]3(CC[C@H]4[C@H](C)CC[C@@H](c5ccoc5)N4[C@@H]3O)C1)[C@H]2O`, the fold change (FC) in experiment [3] was determined as 8; in experiment [4] it was 3. Further, the result (in the experiment on DNA; in experiment [8]; in experiment [9]; in experiment [10]; in the experiment listed under Homo sapiens [12]) was inactive. Also, in [5], the inhibition result was “inactive”. Moreover, the outcome (in [6]; in the experiment listed under Homo sapiens [13]) was Active. For the same compound, the T1/2 in experiment [7] turned out to be 11 s; in experiment [14], 30 s. The inhibition in experiment [11] worked out at 100%.
